Results as given in PubChem BioAssay AID504417 (Johns Hopkins Ion Channel Center, 2011).
Calls of active or inactive are those of the source.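 Rule for the calls: active = potentiation or inhibition of the KCNQ1 potassium channel at any tested concentration, with a dose response curve obtained; inactive = no effect at any concentration, or no dose response.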

The molecules below were run against Potassium voltage-gated channel subfamily KQT member 1 (Homo sapiens) (UniProt P51787) (assay: KCNQ1 channel modulation, potentiation or inhibition, dose response, selectivity assay for KCNQ2 activator project, thallium flux, KCNQ1-expressing cells (AID 504417)). Details: FluxOR thallium flux fluorescence; series mostly up to 30 µM.
How it was run: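 Controls – stimulated vehicle wells and unstimulated blank wells · Assay system – CHO cells expressing the KCNQ1 potassium channel · Measured by – kinetic FluxOR Tl+ flux fluorescence · Schedule – dye load 90 min, compound 20 min, room temperature · Measure – fluorescence change (max minus min) over baseline, normalized to vehicle and blank controls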

Chain of Potassium voltage-gated channel subfamily KQT member 1 (Homo sapiens) (P51787 whole entry, looked up): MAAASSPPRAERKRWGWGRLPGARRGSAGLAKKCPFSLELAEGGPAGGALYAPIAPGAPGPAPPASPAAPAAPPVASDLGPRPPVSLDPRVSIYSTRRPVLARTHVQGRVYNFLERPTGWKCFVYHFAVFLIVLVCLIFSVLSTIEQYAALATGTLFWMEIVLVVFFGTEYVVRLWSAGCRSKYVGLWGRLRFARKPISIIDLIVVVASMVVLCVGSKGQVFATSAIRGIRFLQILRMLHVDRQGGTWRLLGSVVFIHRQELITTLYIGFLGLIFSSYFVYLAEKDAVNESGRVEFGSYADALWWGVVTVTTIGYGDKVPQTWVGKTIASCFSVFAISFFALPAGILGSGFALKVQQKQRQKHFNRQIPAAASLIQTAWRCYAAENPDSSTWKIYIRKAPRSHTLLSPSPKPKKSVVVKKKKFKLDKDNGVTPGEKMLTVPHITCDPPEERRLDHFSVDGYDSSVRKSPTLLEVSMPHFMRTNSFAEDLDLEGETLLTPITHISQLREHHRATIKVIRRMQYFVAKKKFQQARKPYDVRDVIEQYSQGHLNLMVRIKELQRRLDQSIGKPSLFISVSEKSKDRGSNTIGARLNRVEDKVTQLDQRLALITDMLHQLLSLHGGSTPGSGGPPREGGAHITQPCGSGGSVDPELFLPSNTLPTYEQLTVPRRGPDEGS

outcome, inactive:
CCCCC(=O)Nc1c(C)cc(C)cc1Cl
Cc1cccc(C)c1NC(=O)C1CC2CCC1C2 (stereo not given)
Cc1cc(C)c(NC(=O)C2CC3CCC2C3)c(C)c1 (stereo not given)
Cc1cc(C)c(NC(=O)CC(C)(C)C)c(Cl)c1
Cc1ccc(C)c(NC(=O)C2CC3CCC2C3)c1 (stereo not given)
